Cytotoxicity data for 95 compounds are collected here from ChEMBL document CHEMBL4513216, “Probing the Open Global Health Chemical Diversity Library for Multistage-Active Starting Points for Next-Generation Antimalarials” (ACS Infect Dis, 2020).

This series is described as follows: Toxicity liver stage against HepG2, at 10uM. The format is cell-based. Details: test concentration 10 uM, cell line HepG2-A16-CD81EGFP. The settings on record: human, HepG2-A16-CD81EGFP cells; read-out: INHIBITION
The gist of the method: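 Uninfected HepG2-A16-CD81EGFP cells, 3 × 10^3 per well, 1536-well, plated on prespotted compound at 10 μM final, parasite-free screening media added to match infected plates; puromycin 10 μM positive, DMSO 0.5% negative; run in parallel with 48 h PbLuc assay at 37 °C, 5% CO2; viability by CellTiter-Glo luminescence, normalized to controls.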
As for `CN(C)c1nc(N)nc(CN2CCC(c3nc4ccccc4o3)CC2)n1`, the cytotoxicity at 10 µM was -6.9%. Consider `COc1ccccc1CN1C[C@@H](F)[C@@H](OCc2nc3ccccc3[nH]2)C1`, for which the cytotoxicity at 10 µM worked out at 9.55%. In the case of `CCNC(=O)N1CC[C@H]2CC(=O)N(CCN3CCNC3=O)CC[C@H]2C1`, the cytotoxicity at 10 µM came out at 2.22%. For the compound `COc1cccc(Oc2nc(C)c(C(=O)O)s2)c1OC`, the cytotoxicity at 10 µM is 1.96%. As to `N#Cc1nc(COc2ccc3c(c2)OCO3)oc1N1CCCC1`, the cytotoxicity at 10 µM was -42.7%. As for `Cc1ccc(S(=O)(=O)c2ncccc2CN2CCCCC2)cc1`, the figure is -47.6%; as for `CC(C)CCn1cc(C(=O)NC2CCS(=O)(=O)C2)c2ccccc2c1=O` (stereo not given), -3.68%. Consider `O=C(C1CCCO1)N1CCCn2c(nnc2Cn2cccn2)C1` (stereo not given), for which the cytotoxicity at 10 µM was 16.6%.

For `CCC(=O)N1CCc2nc(N3CCOCC3)nc(N(C)C)c2CC1`, the cytotoxicity at 10 µM came to 28.9%. As for `COCCCN1CC2(CCCCN2C(=O)COC)CC1=O` (stereo not given), the figure is 2.5%. Under `CC(C)OC[C@H]1CCC[C@]12CN(S(=O)(=O)c1cccs1)CCO2` stands -1.52%.

In the case of `Cn1cc(CN2CCc3ncnc(C4CCOC4)c3CC2)cn1` (stereo not given), the cytotoxicity at 10 µM is -7.46%. In the case of `COCC(=O)N1CCN(C(=O)NC(C)C)CC2(CC(=O)N(C)C2)C1` (stereo not given), the cytotoxicity at 10 µM stood at 1.76%.

Take `CCC(CC)C(=O)N1CCc2nc(N3CCCC3)nc(C)c2CC1`: the cytotoxicity at 10 µM stood at 1.79%.

For the compound `COc1ccc(CN2Cc3cnn(C)c3C(COCC3CC3)C2)cc1` (stereo not given), the cytotoxicity at 10 µM stood at 14.5%. As to `CCOc1cccc2c1OCC(=O)N(c1ccc(N(C)C)cc1)C2`, the cytotoxicity at 10 µM came out at 4.28%. `CC(=O)Nc1ncc(-c2ccc(C)cc2)[nH]1`: the cytotoxicity at 10 µM is -4.63%. Regarding `CN1CCC(Cc2cnc3ccccc3c2)C1` (stereo not given), the cytotoxicity at 10 µM amounted to 1.42%. Take `COCCNC(=O)c1cc(S(=O)(=O)N2CCCCCC2)cs1`: the cytotoxicity at 10 µM is -14.8%. In the case of `CNc1ccc(CC2CCCN(C(=O)c3cccc(C)n3)C2)nn1` (stereo not given), the cytotoxicity at 10 µM was -12.3%. With `Cc1ncsc1C(=O)N1CCC(O)(CN2CCc3ccccc3C2)C1` (stereo not given), the cytotoxicity at 10 µM is -8.11%. As to `CC(=O)N1CCCC1c1cc(N2CCN(CC3CC3)CC2)cc(C)n1` (stereo not given), the cytotoxicity at 10 µM was -2.14%.

As for `CC(C)CSCCN1CCN(S(C)(=O)=O)CC1`, the cytotoxicity at 10 µM was -3.66%. For `CCCOc1ccc(CN)c(OC(F)F)c1`, the cytotoxicity at 10 µM was -41.7%. As to `CC(C)(C)C(=O)NCC(=O)Nc1cccnc1`, the cytotoxicity at 10 µM was -4.96%.

`Cc1[nH]nc2ncc(C(=O)N3CCN(C(C)(C)C)CC3)cc12`: the cytotoxicity at 10 µM is -4.36%. Take `N#Cc1cccnc1Nc1ccc(N2CCC(C(N)=O)CC2)cc1`: the cytotoxicity at 10 µM was -40.1%.

With `CN1N=C(C(=O)NCCc2ccc(OC3CCCC3)cc2)CCC1=O`, the cytotoxicity at 10 µM is -1.52%. Under `Cc1cc(CNC(=O)NCCCC(=O)N2CCc3ccccc32)no1` stands 5.02%. As for `OC1(CNCc2ccc(F)c(C(F)(F)F)c2)CCSCC1`, the figure is 5.1%.

As for `COCCOc1ncccc1C(=O)N(C)c1nccs1`, the cytotoxicity at 10 µM is -44.1%. With `COc1ncccc1NC(=O)N1CCOCC1C` (stereo not given), the cytotoxicity at 10 µM was -4.86%.

In the case of `CC(c1ncc(C(C)(C)C)o1)N1CCN(Cc2ccncc2)CC1` (stereo not given), the cytotoxicity at 10 µM was -12.3%. On to `CCOC(=O)CCCN1CCCC(C(=O)Nc2ccc(Cl)cn2)C1` (stereo not given), for which the cytotoxicity at 10 µM was 2.69%. `Cc1nc(C(=O)N(CC2CCCO2)c2ccncc2)cs1` (stereo not given): the cytotoxicity at 10 µM is -7.3%. In the case of `CCOc1ncccc1CNC(=O)N1CCCC1c1cccs1` (stereo not given), the cytotoxicity at 10 µM stood at 4.93%.

For `CC(C)(C)c1noc(CCC(=O)N2CCN(Cc3ccc(Cl)s3)CC2)n1`, the cytotoxicity at 10 µM was 3.36%. Turning to `Cn1cnc2c1CCN(Cc1nc(-c3ccco3)no1)C2`, the cytotoxicity at 10 µM was 0.887%. For `Cc1nc(C2CCCN2Cc2cc(Cl)c3c(c2)OCCO3)no1` (stereo not given), the cytotoxicity at 10 µM is 7.1%. For the compound `Cc1noc(CCNS(=O)(=O)N2CCCC2c2ccco2)n1` (stereo not given), the cytotoxicity at 10 µM was -6.43%. `CCN(Cc1noc(C(C)C)n1)Cc1ccc(C#N)cc1F`: the cytotoxicity at 10 µM was -2.48%. For `Cc1cccc2c1NC1(CCCC1)NC2=O`, the cytotoxicity at 10 µM is -48.5%.

With `Cc1ccccc1OCCC(=O)OC(C)C(=O)Nc1sccc1C(N)=O` (stereo not given), the cytotoxicity at 10 µM was found to be 19.4%. As for `c1cc2c(cc1C1CCCN1Cc1nnnn1C1CC1)OCCO2` (stereo not given), the figure is -25.7%; as for `CS(=O)(=O)NCc1nnc2n1CCN(Cc1cccnc1)C2`, -70.9%; as for `c1cnc(NCC2Cn3nnc(-c4ccsc4)c3CO2)nc1` (stereo not given), -73.3%.

`CNCC(=O)Nc1cccc(-c2cnc(NCCS(C)(=O)=O)nc2)c1`: the cytotoxicity at 10 µM is -1.31%. As for `O=C(CC1CCCC1)N[C@H]1CN(Cc2c[nH]cn2)C[C@@H]1C1CC1`, the figure is -54.7%; as for `CCCN(Cc1ccccn1)Cc1ccccc1OC`, -43.3%; as for `CNC(=O)[C@@H]1C[C@@H](N)CN1c1nc(N2CCCC2)nc(C)c1C`, -7.82%. As for `Cc1cc(C)c2nc(C)cc(C(=O)NCc3csc(N(C)C)n3)c2c1`, the cytotoxicity at 10 µM was determined as 13.5%. For the compound `CCc1[nH]c2c(CNc3cncc(C(=O)OC)n3)cc(C)cc2c1C`, the cytotoxicity at 10 µM was determined as 1.85%. Turning to `CCn1nc(C(C)C)cc1C(=O)NCC1CCCN(c2ccccn2)C1` (stereo not given), the cytotoxicity at 10 µM was 5.65%. Regarding `CCN1CCC(CNS(=O)(=O)N2CCc3ccccc3C2)C1` (stereo not given), the cytotoxicity at 10 µM is -15.4%.

Consider `COc1ccccc1-n1nc(-c2ccco2)n(CC(=O)NC(C)C)c1=O`, for which the cytotoxicity at 10 µM came out at 2.57%. Take `Cc1nc(C)c(C)c(NCc2cnn3cccnc23)n1`: the cytotoxicity at 10 µM was 15.5%.

For the compound `CC(=O)N1CCc2c(nc(N(C)C)nc2NCCC2CCCCO2)C1` (stereo not given), the cytotoxicity at 10 µM amounted to 5.22%. As for `O=C(NCCn1cccn1)Nc1cc(C(=O)N2CCOCC2)ccc1Cl`, the figure is -46.6%; as for `O=C(Cn1ccnc1)N1CCCC(OCc2cccnc2)C1` (stereo not given), 2.03%; as for `NC(=O)C1CCN(CC(=O)NCCn2cc(Cl)cn2)CC1`, -50%. With `O=C(O)c1cc(-n2cc3c(n2)CCC3)cc(S(=O)(=O)N2CCOCC2)c1`, the cytotoxicity at 10 µM is -7.95%. Consider `Cc1nc(CN(C)Cc2cn[nH]c2-c2ccc(F)cc2)c[nH]1`, for which the cytotoxicity at 10 µM is -17.8%. On to `O=C(NCc1nnnn1-c1ccccc1)c1ccc(C2CCCO2)s1` (stereo not given), for which the cytotoxicity at 10 µM is 0.363%. On to `Cc1nonc1C1CCCN1C(=O)c1cc2n(n1)CCCNC2` (stereo not given), for which the cytotoxicity at 10 µM is -7.73%. Take `CSc1ccccc1C(=O)N1C[C@@H](N(C)C)[C@H](c2ccc(C)cc2)C1`: the cytotoxicity at 10 µM is -7.02%. As to `O=C(c1ccc(Cl)s1)N1CCCn2nc(CN3CC[C@H](F)C3)cc2C1`, the cytotoxicity at 10 µM is -1.44%. As to `CC(O)C(=O)N1CCN(c2ccccc2Cl)C(=O)C1` (stereo not given), the cytotoxicity at 10 µM is -1.59%. Take `Cc1nc2c(c(N(C)C)n1)CCN(C(=O)CN1CCC(O)CC1)C2`: the cytotoxicity at 10 µM came out at 3.6%. For `Cc1ccc2cc(CN(C)Cc3ccccn3)c(=O)[nH]c2c1`, the cytotoxicity at 10 µM stood at 3.08%.

Turning to `CCN(C)C(=O)c1cccc(S(=O)(=O)NCCc2nc(C)cc(=O)[nH]2)c1`, the cytotoxicity at 10 µM was -39.9%. Turning to `O=C(Cn1c(=O)n(Cc2ccco2)c2ncccc21)Nc1ccccn1`, the cytotoxicity at 10 µM is 0.822%. For the compound `Nc1nc2nc(C3CCCN(C(=O)c4cscn4)C3)ccc2s1` (stereo not given), the cytotoxicity at 10 µM was -1.44%. Under `COc1ccc(-c2nnc(CN3CCCC3Cn3cncn3)o2)cc1` (stereo not given) stands 3.02%; under `CC(C)COC(C)C(=O)NCc1ccc(-n2cncn2)nc1` (stereo not given), -5.65%. For the compound `CSCC(=O)N1CCCC(n2ccnc2C(C)C)C1` (stereo not given), the cytotoxicity at 10 µM is -18.2%. Under `CNS(=O)(=O)c1cccc(CNc2cc(C(F)(F)F)ccn2)c1` stands -6.85%; under `CCN1CCC2(CC1)OCCN2C(=O)c1ccc(OC)c(Cl)c1`, 9.55%; under `CCn1ncc2c1CN(C(=O)c1cscn1)CC2COC` (stereo not given), -79.1%. As to `O=C(C1CCCC1)N1C[C@@H](c2ccsc2)[C@@H]2CN(C3CCCC3)CC[C@@H]21`, the cytotoxicity at 10 µM was 4.79%. `O=c1ccc2c([nH]1)CCC(NCc1ccc(F)cc1)C2` (stereo not given): the cytotoxicity at 10 µM is -1.87%. `COc1cccc(CC(=O)N2CC[C@@H]3[C@H](CC2)N(C)CCS3(=O)=O)c1`: the cytotoxicity at 10 µM was found to be 3.68%. On to `Cc1cc(CN2C[C@@H]3COC[C@]3(CNC(=O)N(C)C)C2)no1`, for which the cytotoxicity at 10 µM was -71.4%. Turning to `Cc1cccc(CN2C(=O)CO[C@@H]3CN(Cc4cnn(C)c4)C[C@H]32)c1`, the cytotoxicity at 10 µM came to 1.1%. Under `Cc1ccc(CN2CCc3onc(C(=O)NC(C)C)c3C2)o1` stands 11.5%. In the case of `Cc1sc(Br)cc1S(=O)(=O)NCCN`, the cytotoxicity at 10 µM is -6.69%. `Cc1oncc1C(=O)N1CCOCC2(CCN(c3ccccn3)C2)C1` (stereo not given): the cytotoxicity at 10 µM is -68.3%. Turning to `CCc1ccc(CN2CCC3(CC2)CC(N2CCN(C)CC2)CO3)cc1` (stereo not given), the cytotoxicity at 10 µM is -2.88%. `Cc1ccc(C(=O)N2CCn3cnc(COCC4CC4)c3C2)cn1`: the cytotoxicity at 10 µM is 4.03%. Consider `Cc1cc(CN2C[C@@H]3COC[C@H](C(=O)N4CCCCO4)[C@@H]3C2)oc1C`, for which the cytotoxicity at 10 µM was -74.1%. As for `CNC(=O)[C@@H](CC(C)C)N1CCC[C@H]1C(=O)N(C)Cc1cccnc1`, the figure is 3.95%; as for `Cc1cccc(S(=O)(=O)N2C[C@@H]3C[C@H](C(=O)NCC(C)C)[C@H](C2)O3)c1`, 6.53%; as for `C=C1C(C)(C)[C@@H]2CC[C@]1(C(=O)N1CCC(Cn3cc(CO)nn3)CC1)C2`, -6.01%. For the compound `CC(C)NC(=O)NCC1(COc2cnccn2)C[C@@H](O)[C@@H](O)C1` (stereo not given in full), the cytotoxicity at 10 µM is -9.85%. With `c1ccc(CN2C[C@@H]3CC[C@H]2CN(Cc2nnc(C4CC4)o2)C3)cc1`, the cytotoxicity at 10 µM was -22.4%. As for `CCc1cc(N[C@@H]2C[C@@H]3CC[C@H]2C3)n2nccc2n1`, the figure is -2.24%.
